Only some compounds are listed: those with a hit (about 3% of all), similar ones and a draw of the others.
CASP6 VEID inh: blocks human caspase-6 cleavage activity; P55212; purified caspase-6, Z-VEID-R110 cleavage fluorescence; inhibition, % at 12.5 µM; actives 0.53% (n = 350,000); AID 686996;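 active = mean inhibition across replicates at least about 35%, with every replicate also reaching that limit, limit read from the data; inconclusive = only one of the two criteria met; inactive = neither criterion met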
Target sequence (P55212 24-179 limits assumed): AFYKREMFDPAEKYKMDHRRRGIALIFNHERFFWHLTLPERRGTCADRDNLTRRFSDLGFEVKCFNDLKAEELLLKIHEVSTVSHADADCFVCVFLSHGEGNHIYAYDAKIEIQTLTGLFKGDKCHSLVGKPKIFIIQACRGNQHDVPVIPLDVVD
Target sequence (P55212 194-293 limits assumed): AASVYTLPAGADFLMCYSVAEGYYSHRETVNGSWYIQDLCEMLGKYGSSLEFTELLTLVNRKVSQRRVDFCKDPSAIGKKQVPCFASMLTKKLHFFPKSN
NSD2 inh: NSD2 (human) methyltransferase inhibition | NSD2 peptide methylation, AlphaScreen, 120 min | O96028 | inhibition, % at 12.5 µM | actives 0.54% (n = 310,000); in the data active = inhibition above about 50%
XiGFP reactiv: reactivates the inactive X chromosome in mouse fibroblasts; AID 743238; XiGFP mouse fibroblasts, % GFP-positive cells imaging, 3 d; cells co-treated with 5-aza-dC sensitizer; scaled so ellipticine positive control = 100%; actives 0.055% (n = 360,000); activation, % at 7.58 µM;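 active = mean normalized replicate activation at least 10% and every replicate at or above 10%; inconclusive = only one of the two criteria met; inactive = mean below 10% and not all replicates reach 10%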
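assay system = SV40-immortalized XiGFP fibroblast cells, line 68-5-11 | buffer or medium = DMEM plus 5-aza-dC sensitizer | doses = single-point pinned compound dosing | times = 3-day compound exposure, then 15 min fixation at room temperature | benchmarks = positive control ellipticine, 6 µM final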
Wnt act: activators of Wnt/beta-catenin signaling. Wnt/beta-catenin reporter cell assay, activator, plate reader. activation, % at 9.35 µM. actives 1.2% (n = 300,000). AID 743398; in the data active = activation above about 30%, passing the limit was not always enough; inconclusive = no clear call, values can overlap the other calls
esBAF inh: SWI/SNF esBAF complex inhibition | mouse ES cells, Bmi1-luciferase knock-in reporter, 24 h; 100% = twice the neutral-well signal | reporter increase, % at 12.5 µM | actives 2% (n = 350,000) | AID 602393; in the data active = activation above about 40%; inconclusive = no clear call, values can overlap the other calls;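 also: a rise in the Bmi1 reporter signal indicates esBAF inhibition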
MITF TRPM1 HTS: increases MITF-driven TRPM1 promoter luciferase signal. SK-MEL-5 TRPM1-promoter luciferase, 24 h; % of positive control, neutral wells = 0. activation, % at 12.5 µM. actives 0.75% (n = 300,000);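 active = mean activation of at least 80% with every replicate also reaching 80%; inconclusive = mean reaches 80% but some replicate falls short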
esBAF Ring1 qPCR: esBAF inhibition confirmed by Ring1 de-repression | shares compounds with esBAF inh | mouse ESC E14, Ring1 mRNA RT-qPCR fold change | fold change at 33 µM | 550 tested, under 10 active;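 active = Ring1 gene expression raised more than 2-fold over untreated cells in both replicates at either tested dose; inconclusive = only one replicate above 2-fold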;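 also: Ring1 transcript normalised to actin housekeeping signal by TaqMan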
Fgf4 repress: represses Fgf4 in mouse ESCs, confirming esBAF inhibition. shares compounds with esBAF inh. mouse ESC E14, Fgf4 mRNA qPCR fold change; active compounds read low. Fgf4 expression fold change at 33 µM. actives 4% (n = 550). AID 743177;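 active = Fgf4 expression under 0.8 fold of control in both repeat measurements at one or both tested doses; inconclusive = under 0.8 fold in just a single repeat measurement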;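 also: Fgf4 transcript normalised to actin in duplex TaqMan qPCR; cells exposed to compound for 24 h before lysis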
esBAF Bmi1 qPCR: esBAF inhibition confirmed by Bmi1 de-repression; shares compounds with esBAF inh; mouse ESE14 ES cells, Bmi1 mRNA qPCR fold; active compounds read high; fold change at 33 µM; 550 tested, under 10 active;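 active = Bmi1 expression fold change above 6 at either tested concentration, seen in replicate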;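 also: higher fold means more Bmi1 de-repression and stronger esBAF inhibition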
A549 tox SP: cytotoxicity in A549 cells. AID 743188. cell viability change % (negative = cytotoxic), % at 25 µM, hits read low. 550 tested, under 10 active. plate reader. shares compounds with esBAF inh; call rule not given here
HepG2 tox SP: kills or reduces viability of HepG2 cells; actives 4% (n = 550); shares compounds with esBAF inh; AID 743189; activity change, negative = inhibition, % at 25 µM; HepG2 cytotoxicity, plate reader; active compounds read low; in the data active = activity change below about -50%
HEK293 cytotox SP: HEK293 cell cytotoxicity at single point; AID 743190; plate reader; activity change, negative = inhibition, % at 25 µM, hits read low; shares compounds with esBAF inh; actives 3% (n = 550); in the data active = activity change below about -38%, passing the limit was not always enough
Each line names hits and unclear results; the compound was inactive in the other large screens (follow-up assays come after a bar, where shown).

CC(=O)Oc1ccc(-c2cc3ccccc3oc2=O)cc1	esBAF inh 69 (no result: MITF TRPM1 HTS) | esBAF Ring1 qPCR inactive | Fgf4 repress inconclusive | esBAF Bmi1 qPCR inactive | A549 tox SP inactive | HepG2 tox SP inactive | HEK293 cytotox SP inactive
COc1ccc(NC(=O)N(C)C[C@H]2Oc3ccc(NC(=O)Nc4ccc5c(c4)OCO5)cc3CC(=O)N([C@@H](C)CO)C[C@H]2C)cc1	none (no result: CASP6 VEID inh, NSD2 inh, Wnt act, MITF TRPM1 HTS)
COc1cccc(NC(=O)c2ccccc2Br)c1	esBAF inh 57 (no result: MITF TRPM1 HTS) | esBAF Ring1 qPCR inactive | Fgf4 repress inactive | esBAF Bmi1 qPCR inactive | A549 tox SP inactive | HepG2 tox SP inactive | HEK293 cytotox SP inactive
Fc1ccccc1NC(=S)N1CCC(c2ccccc2)C1 (configuration not stated)	Wnt act 48, esBAF inh 82, MITF TRPM1 HTS 109 | esBAF Ring1 qPCR inactive | Fgf4 repress inactive | esBAF Bmi1 qPCR inactive | A549 tox SP inactive | HepG2 tox SP inactive | HEK293 cytotox SP inactive
CCC(=O)N1C[C@H]2[C@@H](c3ccccc31)[C@@H](CO)N2C(=O)Nc1ccccc1	none (no result: NSD2 inh, Wnt act, MITF TRPM1 HTS)
Cn1cccc1C(=O)NC1CCCCCC1	esBAF inh 64, MITF TRPM1 HTS 96 | esBAF Ring1 qPCR inactive | Fgf4 repress inactive | esBAF Bmi1 qPCR inactive | A549 tox SP inactive | HepG2 tox SP inactive | HEK293 cytotox SP inactive
CCS(=O)(=O)N[C@H]1CC[C@@H](CC(=O)NCc2ccccn2)O[C@H]1CO	none (no result: NSD2 inh, Wnt act, MITF TRPM1 HTS)
CC(=O)N(/N=C1\Sc2ccccc2C1=O)c1ccccc1	esBAF inh 81 (no result: CASP6 VEID inh, NSD2 inh, XiGFP reactiv, Wnt act, MITF TRPM1 HTS) | esBAF Ring1 qPCR inactive | esBAF Bmi1 qPCR inactive | A549 tox SP inactive | HepG2 tox SP inactive | HEK293 cytotox SP inactive
NC(=O)c1ccc(CSc2nc3ccccc3s2)cc1	esBAF inh 54 | esBAF Ring1 qPCR inactive | Fgf4 repress inactive | esBAF Bmi1 qPCR inactive | A549 tox SP inactive | HepG2 tox SP inactive | HEK293 cytotox SP inactive
O=C(c1cnccn1)N1CC(=O)N2[C@H](CO)[C@H](c3ccc(C#CCc4ccccc4)cc3)[C@H]2C1	none (no result: NSD2 inh, Wnt act, esBAF inh, MITF TRPM1 HTS)
Cc1nc(Nc2ccccc2)sc1C(=O)c1ccc(F)cc1	esBAF inh 66 | esBAF Ring1 qPCR inactive | Fgf4 repress inactive | esBAF Bmi1 qPCR inactive | A549 tox SP inactive | HepG2 tox SP inactive | HEK293 cytotox SP inactive
C[C@@H]1CN([C@H](C)CO)S(=O)(=O)c2ccc(-c3ccc(F)cc3)cc2O[C@H]1CN(C)C(=O)C1CC1	none (no result: CASP6 VEID inh, NSD2 inh, Wnt act, MITF TRPM1 HTS)
O=C(Nc1nc(-c2ccc3c(c2)OCO3)cs1)C1COc2ccccc2O1 (configuration not stated)	none (no result: NSD2 inh, MITF TRPM1 HTS)
COc1ccccc1C(=O)Oc1ccccc1C(=O)Nc1ccccc1	esBAF inh 69 | esBAF Ring1 qPCR inactive | Fgf4 repress inactive | esBAF Bmi1 qPCR inactive | A549 tox SP inactive | HepG2 tox SP inactive | HEK293 cytotox SP inactive
O=C1c2ccccc2C(O)N1c1cccnc1 (configuration not stated)	none (no result: NSD2 inh)
C[C@H](CO)N1C[C@H](C)[C@@H](CN(C)C(=O)Nc2ccccc2)Oc2ncc(-c3ccccc3)cc2C1=O	none (no result: CASP6 VEID inh, NSD2 inh, Wnt act, MITF TRPM1 HTS)
CN(C)c1ccc(N=Cc2nc(-c3ccccc3)oc2OC(=O)c2cccc(Br)c2)cc1	esBAF inh 62.8 (no result: CASP6 VEID inh, Wnt act) | esBAF Ring1 qPCR inactive | Fgf4 repress inactive | esBAF Bmi1 qPCR inactive | A549 tox SP inactive | HepG2 tox SP inactive | HEK293 cytotox SP inactive
c1ccc(-c2cc3ccccc3[nH]2)cc1	esBAF inh 54.3, MITF TRPM1 HTS 95.7 (no result: NSD2 inh) | esBAF Ring1 qPCR inactive | Fgf4 repress inactive | esBAF Bmi1 qPCR inactive | A549 tox SP inactive | HepG2 tox SP inactive | HEK293 cytotox SP inactive
C1=NN(c2ccccc2)C=NN1c1ccccc1	esBAF inh 69 | esBAF Ring1 qPCR inactive | Fgf4 repress inactive | esBAF Bmi1 qPCR inactive | A549 tox SP inactive | HepG2 tox SP inactive | HEK293 cytotox SP -60
COc1ccc(-c2csc(C(O)c3ccc(F)cc3)n2)cc1 (configuration not stated)	esBAF inh 60 (no result: MITF TRPM1 HTS) | esBAF Ring1 qPCR inactive | Fgf4 repress inactive | esBAF Bmi1 qPCR inactive | A549 tox SP inactive | HepG2 tox SP inactive | HEK293 cytotox SP inactive
CCOC(=O)C(Cc1ccnc2ccccc12)=NO	none
CCc1cc(C(=O)Cc2ccccn2)c(O)cc1O	none (no result: CASP6 VEID inh)
CN(C)c1ccc(/C=C2\c3ccccc3C(=O)N2c2ccccc2)cn1	none (no result: NSD2 inh, MITF TRPM1 HTS)
CN(C)c1ccc(-c2csc(C(O)c3ccc(F)cc3)n2)cc1 (configuration not stated)	esBAF inh 82 (no result: MITF TRPM1 HTS) | esBAF Ring1 qPCR inactive | Fgf4 repress inactive | esBAF Bmi1 qPCR inactive | A549 tox SP inactive | HepG2 tox SP inactive | HEK293 cytotox SP inactive
C=CCn1c(NCc2ccc(OC)cc2O)nc2ccccc21	esBAF inh 61 (no result: MITF TRPM1 HTS) | esBAF Ring1 qPCR inactive | Fgf4 repress inactive | esBAF Bmi1 qPCR inactive | A549 tox SP inactive | HepG2 tox SP -68 | HEK293 cytotox SP inactive
Cc1ccc(OC(=O)c2cccc(S(=O)(=O)N(C)C)c2)c(-n2nc3ccccc3n2)c1	none (no result: CASP6 VEID inh, XiGFP reactiv)
Cc1ccc(NCSc2ccc(Cl)cc2)cc1	esBAF inh 72 | esBAF Ring1 qPCR inactive | Fgf4 repress inactive | esBAF Bmi1 qPCR inactive | A549 tox SP inactive | HepG2 tox SP inactive | HEK293 cytotox SP inactive
CN(C)Cc1cc(C(C)(C)C)cc(C(C)(C)C)c1O	none (no result: esBAF inh)
CN(C)S(=O)(=O)c1ccc2c(c1)/C(=C/c1cc3c([nH]1)CCCC3)C(=O)N2	XiGFP reactiv 112.5, Wnt act 34.5, esBAF inh 59.0 (no result: NSD2 inh) | esBAF Ring1 qPCR 2.24 | Fgf4 repress inactive | esBAF Bmi1 qPCR 7.72 | A549 tox SP inactive | HepG2 tox SP inactive | HEK293 cytotox SP inactive
C[C@@H]1CN([C@@H](C)CO)C(=O)c2cc(NS(=O)(=O)c3ccccc3)ccc2O[C@@H](C)CCCCO[C@@H]1CN(C)S(=O)(=O)c1cn(C)cn1	none (no result: NSD2 inh, Wnt act, MITF TRPM1 HTS)

Source: PubChem
